Laboratory results published in BindingDB's records for doi:10.1016/j.bmcl.2012.04.051 (Ajinomoto Pharmaceuticals, 2012).
pIC50: −log10 of the molar value.

Target: Voltage-dependent N-type calcium channel subunit alpha-1B (Homo sapiens, UniProt Q00975)
Assay: Inhibition of N-type voltage-dependent calcium channel CaV2.2 in human IMR32 cells assessed as inhibition of KCl-induced increase in intracellular calcium concentration preincubated for 4 to 5 mins before KCl challenge
Outline: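 IMR-32 cells on poly-L-lysine/collagen dishes, differentiated with 1 mM dibutyl-cAMP and 2.5 µM bromodeoxyuridine for 10–14 days. Loaded with 2.5 µM fura-2/AM, 37 °C, 30 min. HEPES recording medium with 1 µM nifedipine throughout. Calcium rise evoked by 60 mM KCl for 6 s, repeated every 5 min. Compound at 0.1, 1 or 10 µM; IC50 from ≥2 independent experiments.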

Chain of Voltage-dependent N-type calcium channel subunit alpha-1B (Q00975 whole entry): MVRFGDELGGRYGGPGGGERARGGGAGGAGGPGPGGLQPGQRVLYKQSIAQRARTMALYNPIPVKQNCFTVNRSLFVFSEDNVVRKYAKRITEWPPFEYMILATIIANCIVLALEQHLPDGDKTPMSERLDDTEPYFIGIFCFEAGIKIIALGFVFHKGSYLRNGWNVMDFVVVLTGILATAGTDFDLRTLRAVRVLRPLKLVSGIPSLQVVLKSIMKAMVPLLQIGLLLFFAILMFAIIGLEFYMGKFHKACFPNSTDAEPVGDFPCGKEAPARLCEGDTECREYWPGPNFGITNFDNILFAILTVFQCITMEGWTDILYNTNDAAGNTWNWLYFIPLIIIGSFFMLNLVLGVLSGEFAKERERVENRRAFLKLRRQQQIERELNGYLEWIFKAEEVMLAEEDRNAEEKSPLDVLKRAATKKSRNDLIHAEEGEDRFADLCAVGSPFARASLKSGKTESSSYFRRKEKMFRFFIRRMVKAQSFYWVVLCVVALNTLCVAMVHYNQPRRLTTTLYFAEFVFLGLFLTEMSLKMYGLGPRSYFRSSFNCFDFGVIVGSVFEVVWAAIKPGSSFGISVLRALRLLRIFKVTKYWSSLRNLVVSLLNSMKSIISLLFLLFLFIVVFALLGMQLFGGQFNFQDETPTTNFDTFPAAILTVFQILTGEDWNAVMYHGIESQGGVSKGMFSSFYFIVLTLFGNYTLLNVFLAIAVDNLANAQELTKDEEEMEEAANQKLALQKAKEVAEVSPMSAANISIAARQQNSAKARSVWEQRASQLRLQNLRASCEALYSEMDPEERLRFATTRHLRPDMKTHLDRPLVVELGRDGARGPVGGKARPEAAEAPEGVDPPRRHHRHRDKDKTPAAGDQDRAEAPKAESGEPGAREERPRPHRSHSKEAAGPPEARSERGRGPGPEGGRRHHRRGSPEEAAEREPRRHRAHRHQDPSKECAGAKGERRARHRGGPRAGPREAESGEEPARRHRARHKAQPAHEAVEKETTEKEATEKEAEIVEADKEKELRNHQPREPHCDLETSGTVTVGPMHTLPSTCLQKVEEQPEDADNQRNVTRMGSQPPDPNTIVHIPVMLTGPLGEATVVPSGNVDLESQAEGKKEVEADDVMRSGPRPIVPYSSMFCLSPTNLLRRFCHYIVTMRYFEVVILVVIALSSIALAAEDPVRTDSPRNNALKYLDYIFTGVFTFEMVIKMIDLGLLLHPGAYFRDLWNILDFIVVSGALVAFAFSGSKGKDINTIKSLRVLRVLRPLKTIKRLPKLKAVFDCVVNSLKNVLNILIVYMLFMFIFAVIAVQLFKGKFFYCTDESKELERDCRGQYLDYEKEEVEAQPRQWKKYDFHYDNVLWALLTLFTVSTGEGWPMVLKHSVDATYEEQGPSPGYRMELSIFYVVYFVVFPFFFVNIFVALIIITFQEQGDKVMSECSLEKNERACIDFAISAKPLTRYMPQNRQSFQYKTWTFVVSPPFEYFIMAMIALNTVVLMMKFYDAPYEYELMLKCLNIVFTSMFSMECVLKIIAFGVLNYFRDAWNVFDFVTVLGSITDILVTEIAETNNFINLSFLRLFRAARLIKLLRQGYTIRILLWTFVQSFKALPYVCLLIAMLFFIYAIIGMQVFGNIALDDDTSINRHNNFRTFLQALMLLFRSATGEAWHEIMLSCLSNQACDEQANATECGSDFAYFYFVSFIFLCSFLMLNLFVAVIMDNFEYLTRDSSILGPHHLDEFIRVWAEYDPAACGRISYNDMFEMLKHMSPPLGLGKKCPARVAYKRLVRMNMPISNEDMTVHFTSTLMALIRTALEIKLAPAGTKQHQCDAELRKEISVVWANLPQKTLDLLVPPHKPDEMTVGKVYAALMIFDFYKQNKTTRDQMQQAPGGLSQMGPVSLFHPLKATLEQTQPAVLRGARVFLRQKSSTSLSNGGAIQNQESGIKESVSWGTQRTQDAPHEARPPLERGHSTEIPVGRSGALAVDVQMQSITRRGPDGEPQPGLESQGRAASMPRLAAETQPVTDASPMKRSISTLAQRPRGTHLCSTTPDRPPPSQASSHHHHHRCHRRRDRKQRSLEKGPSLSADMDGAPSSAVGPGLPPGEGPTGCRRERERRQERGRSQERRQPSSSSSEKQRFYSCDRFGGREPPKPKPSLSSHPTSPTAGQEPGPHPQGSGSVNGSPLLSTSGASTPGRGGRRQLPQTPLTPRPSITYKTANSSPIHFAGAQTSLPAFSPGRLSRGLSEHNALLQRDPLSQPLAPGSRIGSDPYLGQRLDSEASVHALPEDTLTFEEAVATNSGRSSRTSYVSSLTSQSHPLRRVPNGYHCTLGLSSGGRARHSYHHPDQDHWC

**Q.** `COc1c(Cl)cc(C2C(C(=O)OC/C=C/c3ccccc3)=CN=CC2C(=O)O)cc1Cl` (configuration not stated) was tested. Which pIC50 did it give?
**A.** 6.24

**Q.** With `COC(OC)C1=C(C(=O)OC/C=C/c2ccccc2)C(c2cccc(C(F)(F)F)c2)C(C(=O)O)C=N1` (configuration not stated) as the compound, how does the pIC50 read?
**A.** 5.96

**Q.** With `O=C(OC/C=C/c1ccccc1)C1=CN=CC(C(=O)O)C1c1ccc(Cl)cc1` (configuration not stated) as the compound, how does the pIC50 read?
**A.** 5.92

**Q.** With `O=C(OC/C=C/c1ccccc1)C1=CN=CC(C(=O)O)C1c1cccc(C(F)(F)F)c1` (configuration not stated) as the compound, how does the pIC50 read?
**A.** 5.92

**Q.** With `COC(OC)C1=C(C(=O)OC/C=C/c2ccccc2)C(c2cccc(Cl)c2)C(C(=O)O)C=N1` (configuration not stated) as the compound, how does the pIC50 read?
**A.** 5.96

**Q.** `COC(OC)C1=C(C(=O)OC/C=C/c2ccccc2)C(c2ccc(Cl)cc2)C(C(=O)O)C=N1` (configuration not stated) was tested. Which pIC50 did it give?
**A.** 5.96

**Q.** With `COc1c(Cl)cc(C2C(C(=O)OC/C=C/c3ccccc3)=C(C(OC)OC)N=CC2C(=O)O)cc1Cl` (configuration not stated) as the compound, how does the pIC50 read?
**A.** 5.92
